In series [1] the target is Ubiquitin-conjugating enzyme E2 D3 (Mus musculus) (UniProt P61079). The series can be described thus: Inhibition of UbcH5c in mouse b.End3 cells assessed as decrease in TNF-alpha-mediated IkB-alpha phosphorylation at 10 uM preincubated for 2 hrs followed by TNF-alpha stimulation for 20 mins by Western blot analysis. In kind it is cell-based. In a few lines: (§1)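 bEnd.3 cells (DMEM, 10% FBS) were pretreated with compound at 2.5, 5 or 10 µM for 2 h, then stimulated with 20 ng/mL TNF-α (15 min in the methods, 20 min in the legend). Lysates were run on 10% SDS-PAGE and immunoblotted for phospho-IκBα, IκBα, phospho-p65 and p65, with GAPDH as loading control.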
In general terms: A western blot detects proteins with antibodies after separation by electrophoresis.

The nature of the next series: in vitro. Particulars: human, HEK-293T cells.
Series [2] concerns the target Ubiquitin-conjugating enzyme E2 D3 (Mus musculus) (UniProt P61079). Kind of series: Inhibition of UbcH5c in mouse b.End3 cells assessed as decrease in TNF-alpha-mediated p65 phosphorylation preincubated for 2 hrs followed by TNF-alpha stimulation for 20 mins by Western blot analysis. The series is classed as cell-based. The method in brief:
as §1

Series [3] has the same target. Kind of series: Inhibition of UbcH5c in mouse b.End3 cells assessed as decrease in TNF-alpha-mediated IkB-alpha degradation at 10 uM preincubated for 2 hrs followed by TNF-alpha stimulation for 15 mins by Western blot analysis.
Series [4] shares this target. The series can be described thus: Inhibition of UbcH5c in mouse b.End3 cells assessed as decrease in TNF-alpha-mediated IkB-alpha degradation preincubated for 2 hrs followed by TNF-alpha stimulation for 20 mins by Western blot analysis. The series is classed as cell-based. In a few lines:
as §1

For series [5] the target is unchanged. Kind of series: Inhibition of UbcH5c in mouse b.End3 cells assessed as decrease in TNF-alpha-mediated IkB-alpha phosphorylation preincubated for 2 hrs followed by TNF-alpha stimulation for 20 mins by Western blot analysis. The series is classed as cell-based. In a few lines:
as §1

For series [6], the target named is T1, Ubiquitin-conjugating enzyme E2 D3 (Homo sapiens, UniProt P61077). Kind of series: Inhibition of UbcH5c (unknown origin) at 1 uM preincubated for 15 mins followed by E1, Ub and ATP addition measured after 40 mins by Western blot analysis.
Series [7] addresses T1, Ubiquitin-conjugating enzyme E2 D3. Kind of series: Binding affinity to human recombinant UbcH5c by SPR analysis. (SPR reads the build-up and loss of mass on a sensor chip optically.)

Calls of active or inactive are those of the source. No cut-off for these calls is given here.

The record followed here is ChEMBL document CHEMBL4028851, “Discovery of Potent Small-Molecule Inhibitors of Ubiquitin-Conjugating Enzyme UbcH5c from α-Santonin Derivatives” (J Med Chem, 2017).

Sequence of Ubiquitin-conjugating enzyme E2 D3 (Mus musculus) (P61079 whole entry, looked up): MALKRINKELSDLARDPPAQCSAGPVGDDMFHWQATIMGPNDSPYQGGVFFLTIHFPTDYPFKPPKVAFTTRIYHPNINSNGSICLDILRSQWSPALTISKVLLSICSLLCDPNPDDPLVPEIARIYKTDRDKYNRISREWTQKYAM
T1 sequence (P61077 whole entry, looked up): as the sequence (P61079 whole entry, looked up) above

Consider `C=C1C(=O)O[C@H]2c3c(C)c(OC(=O)/C=C/c4cccnc4)cc(C)c3CC[C@@H]12`, for which the inhibition result in series [1] and in series [3] was “Active” in each case. Besides, in “in vitro”, the cytotoxicity at 5 µM was under 20%. Also, the inhibition result in series [2], in series [4] and in series [5] was “Dose-dependent effect” each time.

Turning to `C=C1C(=O)O[C@@H]2C3[C@@H](C)[C@@H](OC(=O)C4CCCCC4)CC[C@]3(C)CC[C@@H]12` (some centres not stated), the inhibition entry in series [6] was “inactive”.

Turning to `C=C1C(=O)O[C@@H]2C3[C@@H](C)[C@@H](OC(=O)c4ccc(I)cc4)CC[C@]3(C)CC[C@@H]12` (some centres not stated), the inhibition result in series [1] and in series [3] was “Active” each time. Besides, in “in vitro”, the cytotoxicity at 5 µM is under 20%. Further, the inhibition result in series [2], in series [4] and in series [5] was “Dose-dependent effect” each time.

On to `C=C1C(=O)O[C@@H]2C3=C(C)[C@@H](OC(=O)/C=C/c4ccc(OCCC)cc4)CC3[C@](C)(OC(C)=O)CC[C@@H]12` (some centres not stated), for which, in the series “in vitro”, the cytotoxicity at 5 µM was under 20%.

In “in vitro”, `C=C1C(=O)O[C@@H]2C3=C(C)[C@@H](OC(=O)c4ccc(C)cc4)CC3[C@](C)(OC(C)=O)CC[C@@H]12` (some centres not stated) showed a cytotoxicity at 5 µM of under 20%.

Take `C=C1C(=O)O[C@@H]2C3[C@@H](C)[C@@H](OC(=O)CCCC)CC[C@]3(C)CC[C@@H]12` (some centres not stated): the inhibition result in series [6] was “inactive”.

Consider `C=C1C(=O)O[C@@H]2C3=C(C)[C@@H](OC(=O)c4ccc(Cl)cc4)CC3[C@](C)(OC(C)=O)CC[C@@H]12` (some centres not stated), for which the inhibition entry in series [1] and in series [3] was “Active” each time. Moreover, the cytotoxicity at 5 µM in “in vitro” is under 20%. Besides, the inhibition result in series [2], in series [4] and in series [5] was “Dose-dependent effect” throughout.

As for `C=C1C(=O)O[C@H]2c3c(C)c(OCc4ccccc4C(F)(F)F)cc(C)c3CC[C@@H]12`, the cytotoxicity at 5 µM in “in vitro” was under 20%.

Turning to `C=C1C(=O)O[C@@H]2C3=C(C)[C@@H](OC(=O)c4ccccc4)CC3[C@](C)(OC(C)=O)CC[C@@H]12` (some centres not stated), the inhibition result in series [1] and in series [3] was “Active” in each case. Also, the cytotoxicity at 5 µM in the series “in vitro” is under 20%. The inhibition entry in series [2], in series [4] and in series [5] was “Dose-dependent effect” in each case.

With `C=C1C(=O)O[C@@H]2C3[C@@H](C)[C@@H](OC(=O)c4cccc(I)c4)CC[C@]3(C)CC[C@@H]12` (some centres not stated), the inhibition result in series [1] and in series [3] was “Active” each time. The same compound gave a cytotoxicity at 5 µM in the series “in vitro” of under 20%. Besides, the inhibition entry in series [2], in series [4] and in series [5] was “Dose-dependent effect” each time.

In “in vitro”, `C=C1C(=O)O[C@H]2c3c(C)c(OC(=O)/C=C/c4cccs4)cc(C)c3CC[C@@H]12` had a cytotoxicity at 5 µM of under 20%.

Take `C=C1C(=O)O[C@@H]2C3[C@@H](C)[C@@H](OC(=O)c4ccco4)CC[C@]3(C)CC[C@@H]12` (some centres not stated): the cytotoxicity at 5 µM in the series “in vitro” is under 20%.

On to `C=C1C(=O)O[C@@H]2C3[C@@H](C)[C@@H](OC(C)=O)CC[C@]3(C)CC[C@@H]12` (some centres not stated), for which the inhibition entry in series [6] is “inactive”.

As to `C=C1C(=O)O[C@@H]2C3[C@@H](C)[C@@H](OC(=O)CC)CC[C@]3(C)CC[C@@H]12` (some centres not stated), in series [6], the inhibition entry was “inactive”.

Take `C=C1C(=O)O[C@H]2c3c(C)c(OC(=O)c4cccnc4)cc(C)c3CC[C@@H]12`: the cytotoxicity at 5 µM in the series “in vitro” is under 20%.

In turn, `C=C1C(=O)O[C@H]2c3c(C)c(OC(=O)/C=C/c4ccc(OC(F)(F)F)cc4)cc(C)c3CC[C@@H]12` yielded a cytotoxicity at 5 µM in “in vitro” of under 20%.

As to `C=C1C(=O)O[C@H]2c3c(C)c(OCc4ccc(OC(F)(F)F)cc4)cc(C)c3CC[C@@H]12`, the cytotoxicity at 5 µM in “in vitro” is under 20%.

`C=C1C(=O)O[C@@H]2C[C@]3(C)C(=C[C@H]12)[C@@H](C)CC[C@H]3O`: the inhibition entry in series [1] and in series [3] was “Active” throughout. Besides, the Kd in series [7] amounted to 2580 nM.

`C=C1C(=O)O[C@@H]2C3[C@@H](C)[C@@H](OC(=O)C4CCCC4)CC[C@]3(C)CC[C@@H]12` (some centres not stated): the inhibition result in series [6] is “inactive”.

Consider `C=C1C(=O)O[C@@H]2C3[C@@H](C)[C@@H](OC(=O)CCC)CC[C@]3(C)CC[C@@H]12` (some centres not stated), for which the inhibition result in series [6] was “inactive”.

Broadly, the Kd is the concentration at which binding is half-saturated.
